pIC50: −log10 of the molar value. Positions of bridges follow the written chain, without caps; N, C: chain ends. Residues, ends and D or L forms follow the SMILES beside them.
Target: Sodium channel protein type 5 subunit alpha (Homo sapiens, UniProt Q14524)
Assay: Inhibition of human Nav1.5 expressed in HEK293 cells assessed as inward peak current by ion-works quattro patch clamp electrophysiology method
Assay type: cell-based
Method in brief: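 Stable HEK293 line expressing human NaV1.5, recorded by population patch clamp on the IonWorks Quattro.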

Sequence of Sodium channel protein type 5 subunit alpha (Q14524 whole entry): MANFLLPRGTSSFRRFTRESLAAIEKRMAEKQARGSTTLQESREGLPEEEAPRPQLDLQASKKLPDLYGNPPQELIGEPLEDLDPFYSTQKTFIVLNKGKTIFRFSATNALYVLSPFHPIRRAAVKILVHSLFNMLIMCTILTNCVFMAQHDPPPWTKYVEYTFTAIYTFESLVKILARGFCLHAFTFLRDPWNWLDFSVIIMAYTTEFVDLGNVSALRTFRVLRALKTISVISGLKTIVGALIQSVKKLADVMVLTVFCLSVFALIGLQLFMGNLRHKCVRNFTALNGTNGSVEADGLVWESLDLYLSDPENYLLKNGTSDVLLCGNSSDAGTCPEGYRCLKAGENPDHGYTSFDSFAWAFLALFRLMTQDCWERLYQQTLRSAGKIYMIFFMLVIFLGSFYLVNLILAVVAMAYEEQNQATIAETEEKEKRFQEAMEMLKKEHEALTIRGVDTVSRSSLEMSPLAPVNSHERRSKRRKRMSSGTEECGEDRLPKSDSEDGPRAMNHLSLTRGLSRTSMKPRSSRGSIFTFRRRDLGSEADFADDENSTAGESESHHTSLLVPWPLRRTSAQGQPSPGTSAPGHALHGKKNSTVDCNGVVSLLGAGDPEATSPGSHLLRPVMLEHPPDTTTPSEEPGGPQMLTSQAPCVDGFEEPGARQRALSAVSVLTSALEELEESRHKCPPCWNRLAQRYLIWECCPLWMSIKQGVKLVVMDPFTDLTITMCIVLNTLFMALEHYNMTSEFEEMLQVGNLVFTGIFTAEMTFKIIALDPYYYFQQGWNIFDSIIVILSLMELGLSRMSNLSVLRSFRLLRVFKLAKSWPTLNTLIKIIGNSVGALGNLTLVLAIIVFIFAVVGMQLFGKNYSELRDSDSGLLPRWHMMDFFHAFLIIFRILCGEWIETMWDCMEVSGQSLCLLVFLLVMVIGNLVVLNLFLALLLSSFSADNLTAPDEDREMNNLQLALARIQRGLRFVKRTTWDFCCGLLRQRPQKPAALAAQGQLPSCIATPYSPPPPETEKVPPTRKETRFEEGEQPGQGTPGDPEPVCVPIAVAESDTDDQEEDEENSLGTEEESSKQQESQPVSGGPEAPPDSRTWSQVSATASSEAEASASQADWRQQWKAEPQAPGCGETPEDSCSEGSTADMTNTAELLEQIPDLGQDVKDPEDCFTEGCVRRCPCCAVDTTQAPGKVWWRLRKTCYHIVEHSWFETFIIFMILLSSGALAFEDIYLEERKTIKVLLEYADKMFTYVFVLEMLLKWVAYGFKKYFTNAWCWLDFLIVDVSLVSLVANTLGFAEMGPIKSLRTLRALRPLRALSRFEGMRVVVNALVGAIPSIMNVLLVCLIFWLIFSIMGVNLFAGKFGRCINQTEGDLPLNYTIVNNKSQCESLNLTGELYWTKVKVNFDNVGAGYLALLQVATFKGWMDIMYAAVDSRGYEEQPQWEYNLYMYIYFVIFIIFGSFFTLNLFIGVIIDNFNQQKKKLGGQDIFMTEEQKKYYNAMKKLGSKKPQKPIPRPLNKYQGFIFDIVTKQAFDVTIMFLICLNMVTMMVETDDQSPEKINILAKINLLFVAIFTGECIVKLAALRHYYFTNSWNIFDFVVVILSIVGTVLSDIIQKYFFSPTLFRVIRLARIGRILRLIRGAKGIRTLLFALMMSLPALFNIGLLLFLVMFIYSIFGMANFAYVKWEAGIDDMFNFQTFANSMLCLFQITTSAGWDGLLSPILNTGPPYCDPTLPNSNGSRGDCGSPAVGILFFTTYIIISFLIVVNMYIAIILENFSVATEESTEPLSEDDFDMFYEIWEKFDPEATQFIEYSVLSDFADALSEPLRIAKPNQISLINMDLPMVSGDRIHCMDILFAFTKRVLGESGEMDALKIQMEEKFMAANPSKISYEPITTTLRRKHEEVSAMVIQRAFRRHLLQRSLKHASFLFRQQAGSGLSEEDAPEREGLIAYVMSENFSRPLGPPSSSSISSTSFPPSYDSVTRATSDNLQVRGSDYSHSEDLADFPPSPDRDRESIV

Compound	pIC50
CC[C@H](C)[C@@H]1NC(=O)[C@@H]2CSSC[C@@H]3NC(=O)[C@H](C(C)C)NC(=O)[C@H](CC(C)C)NC(=O)[C@H](CC(N)=O)NC(=O)[C@@H]4CCCN4C(=O)[C@H](CCCNC(=N)N)NC(=O)[C@H](CSSC[C@H](NC(=O)[C@@H](N)CCC(=O)O)C(=O)N[C@@H](CC(C)C)C(=O)NCC(=O)N[C@@H](Cc4ccccc4)C(=O)N[C@@H](CCSC)C(=O)N[C@@H](CCCNC(=N)N)C(=O)N[C@@H](CCCCN)C(=O)N2)NC(=O)[C@H](CSSC[C@@H](C(=O)N[C@@H](CCCCN)C(=O)N[C@@H](Cc2ccc(O)cc2)C(=O)N[C@H](C(=O)N[C@@H](Cc2ccccc2)C(N)=O)C(C)C)NC(=O)[C@H](Cc2c[nH]c4ccccc24)NC(=O)[C@H](CCCCN)NC(=O)[C@H](Cc2cnc[nH]2)NC(=O)[C@H]([C@@H](C)O)NC(=O)[C@H](CCCNC(=N)N)NC(=O)[C@H](CO)NC3=O)NC(=O)[C@H](CCCCN)NC(=O)[C@H](CC(=O)O)NC(=O)[C@H](CC(N)=O)NC(=O)[C@H](CC(=O)O)NC(=O)[C@@H]2CCCN2C1=O (H-ECLGFMRKCIPDNDKCCRPNLVCSRTHKWCKYVF-NH2; disulfide 2-17, 9-23, 16-30)	< 5.30
CSCC[C@@H]1NC(=O)[C@H](Cc2ccccc2)NC(=O)CNC(=O)[C@H](CC(C)C)NC(=O)[C@@H](NC(=O)[C@@H](N)CC(=O)O)CSSC[C@@H]2NC(=O)[C@@H]3CSSC[C@@H](C(=O)N[C@@H](CCCCN)C(=O)N[C@@H](Cc4ccc(O)cc4)C(=O)N[C@H](C(=O)N[C@@H](Cc4ccccc4)C(N)=O)C(C)C)NC(=O)[C@H](Cc4c[nH]c5ccccc45)NC(=O)[C@H](CCCCN)NC(=O)[C@H](Cc4cnc[nH]4)NC(=O)[C@H]([C@@H](C)O)NC(=O)[C@H](CCCNC(=N)N)NC(=O)[C@H](CO)NC(=O)[C@H](CSSC[C@H](NC(=O)[C@H](CCCCN)NC(=O)[C@H](CCCNC(=N)N)NC1=O)C(=O)N[C@@H](Cc1ccc(C(=O)O)cc1)C(=O)N1CCC[C@H]1C(=O)N[C@@H](CC(=O)O)C(=O)N[C@@H](CC(N)=O)C(=O)N[C@@H](CC(=O)O)C(=O)N[C@@H](CCCCN)C(=O)N3)NC(=O)[C@H](C(C)C)NC(=O)[C@H](CC(C)C)NC(=O)[C@H](CC(N)=O)NC(=O)[C@@H]1CCCN1C(=O)[C@H](CCCNC(=N)N)NC2=O	< 5.32
CC[C@H](C)[C@@H]1NC(=O)[C@@H]2CSSC[C@@H]3NC(=O)[C@H](C(C)C)NC(=O)[C@H](CC(C)C)NC(=O)[C@H](CC(N)=O)NC(=O)[C@@H]4CCCN4C(=O)[C@H](CCCNC(=N)N)NC(=O)[C@H](CSSC[C@H](NC(=O)[C@@H](N)CC(=O)O)C(=O)N[C@@H](CC(C)C)C(=O)NCC(=O)N[C@@H](Cc4ccccc4)C(=O)N[C@@H](CCSC)C(=O)N[C@@H](CCCNC(=N)N)C(=O)N[C@@H](CCCCN)C(=O)N2)NC(=O)[C@H](CSSC[C@@H](C(=O)N[C@@H](CCCCN)C(=O)N[C@@H](Cc2ccc(O)cc2)C(=O)N[C@@H](CCC(=O)O)C(=O)N[C@@H](Cc2ccccc2)C(N)=O)NC(=O)[C@H](Cc2c[nH]c4ccccc24)NC(=O)[C@H](CCCCN)NC(=O)[C@H](Cc2cnc[nH]2)NC(=O)[C@H]([C@@H](C)O)NC(=O)[C@H](CCCNC(=N)N)NC(=O)[C@H](CO)NC3=O)NC(=O)[C@H](CCCCN)NC(=O)[C@H](CC(=O)O)NC(=O)[C@H](CC(N)=O)NC(=O)[C@H](CC(=O)O)NC(=O)[C@@H]2CCCN2C1=O (H-DCLGFMRKCIPDNDKCCRPNLVCSRTHKWCKYEF-NH2; disulfide 2-17, 9-23, 16-30)	< 5.30
CC[C@H](C)[C@@H]1NC(=O)[C@@H]2CSSC[C@@H]3NC(=O)[C@H](C(C)C)NC(=O)[C@H](CC(C)C)NC(=O)[C@H](CC(N)=O)NC(=O)[C@@H]4CCCN4C(=O)[C@H](CCCNC(=N)N)NC(=O)[C@H](CSSC[C@H](NC(=O)[C@@H](N)CC(=O)O)C(=O)N[C@@H](CC(C)C)C(=O)NCC(=O)N[C@@H](Cc4ccccc4)C(=O)N[C@@H](CCSC)C(=O)N[C@@H](CCCNC(=N)N)C(=O)N[C@@H](CCCCN)C(=O)N2)NC(=O)[C@H](CSSC[C@@H](C(=O)N[C@@H](CCCCN)C(=O)N[C@@H](Cc2ccc(O)cc2)C(=O)N[C@H](C(=O)N[C@@H](Cc2ccccc2)C(N)=O)C(C)C)NC(=O)[C@H](Cc2c[nH]c4ccccc24)NC(=O)[C@H](CCCCN)NC(=O)[C@H](Cc2cnc[nH]2)NC(=O)[C@H]([C@@H](C)O)NC(=O)[C@H](CCCNC(=N)N)NC(=O)[C@H](CO)NC3=O)NC(=O)[C@H](CCCCN)NC(=O)[C@H](CC(=O)O)NC(=O)[C@H](CC(N)=O)NC(=O)[C@H](CCCCN)NC(=O)[C@@H]2CCCN2C1=O (H-DCLGFMRKCIPKNDKCCRPNLVCSRTHKWCKYVF-NH2; disulfide 2-17, 9-23, 16-30)	< 5.33
CC[C@H](C)[C@@H]1NC(=O)[C@@H]2CSSC[C@@H]3NC(=O)[C@H](C(C)C)NC(=O)[C@H](CC(C)C)NC(=O)[C@H](CC(N)=O)NC(=O)[C@@H]4CCCN4C(=O)[C@H](CCCNC(=N)N)NC(=O)[C@H](CSSC[C@H](NC(=O)[C@@H](N)CC(=O)O)C(=O)N[C@@H](CC(C)C)C(=O)NCC(=O)N[C@@H](Cc4ccccc4)C(=O)N[C@@H](CCSC)C(=O)N[C@@H](CCCNC(=N)N)C(=O)N[C@@H](CCCCN)C(=O)N2)NC(=O)[C@H](CSSC[C@@H](C(=O)N[C@@H](CCCCN)C(=O)N[C@@H](Cc2ccc(O)cc2)C(=O)N[C@H](C(=O)N[C@@H](Cc2ccccc2)C(=O)N[C@@H](CCCCN)C(N)=O)C(C)C)NC(=O)[C@H](Cc2c[nH]c4ccccc24)NC(=O)[C@H](CCCCN)NC(=O)[C@H](Cc2cnc[nH]2)NC(=O)[C@H]([C@@H](C)O)NC(=O)[C@H](CCCNC(=N)N)NC(=O)[C@H](CO)NC3=O)NC(=O)[C@H](CCCCN)NC(=O)[C@H](CC(=O)O)NC(=O)[C@H](CC(N)=O)NC(=O)[C@H](CC(=O)O)NC(=O)[C@@H]2CCCN2C1=O	< 5.30
CSCC[C@@H]1NC(=O)[C@H](Cc2ccccc2)NC(=O)CNC(=O)[C@H](CC(C)C)NC(=O)[C@@H](NC(=O)[C@@H](N)CC(=O)O)CSSC[C@@H]2NC(=O)[C@@H]3CSSC[C@@H](C(=O)N[C@@H](CCCCN)C(=O)N[C@@H](Cc4ccc(O)cc4)C(=O)N[C@H](C(=O)N[C@@H](Cc4ccccc4)C(N)=O)C(C)C)NC(=O)[C@H](Cc4c[nH]c5ccccc45)NC(=O)[C@H](CCCCN)NC(=O)[C@H](Cc4cnc[nH]4)NC(=O)[C@H]([C@@H](C)O)NC(=O)[C@H](CCCNC(=N)N)NC(=O)[C@H](CO)NC(=O)[C@H](CSSC[C@H](NC(=O)[C@H](CCCCN)NC(=O)[C@H](CCCNC(=N)N)NC1=O)C(=O)N[C@@H]([C@@H](C)O)C(=O)N1CCC[C@H]1C(=O)N[C@@H](CC(=O)O)C(=O)N[C@@H](CC(N)=O)C(=O)N[C@@H](CC(=O)O)C(=O)N[C@@H](CCCCN)C(=O)N3)NC(=O)[C@H](C(C)C)NC(=O)[C@H](CC(C)C)NC(=O)[C@H](CC(N)=O)NC(=O)[C@@H]1CCCN1C(=O)[C@H](CCCNC(=N)N)NC2=O (H-DCLGFMRKCTPDNDKCCRPNLVCSRTHKWCKYVF-NH2; disulfide 2-17, 9-23, 16-30)	< 5.30
